# ChEMBL document CHEMBL1157858, “Synthesis and antituberculosis activity of some N-pyridyl-N'-thiazolylhydrazine derivatives” (Eur J Med Chem, 2010)
# Assays:
# [1] = test system: Mycobacterium tuberculosis; experiment: Antitubercular activity against Mycobacterium tuberculosis H37Rv by Alamar blue assay; format: functional, organism-based
# Summary of the method: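 M. tuberculosis H37Rv (ATCC 27294) grown in BACTEC 12B medium and tested by Microplate Alamar Blue Assay. Ten 2-fold dilutions, typically from 100 to 0.19. IC90 is the concentration giving a 90% drop in fluorescence relative to controls.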
# [2] = Cytotoxicity against african green monkey Vero cells after 72 hrs by cell titer-glo assay; format: cell-based; details: chlorocebus sabaeus
# Summary of the method: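 Vero cells, run alongside the TB dose-response assay; compound exposure 72 h, then viability read by ATP-based luminescence (CellTiter-Glo). CC50 taken from the dose–response curve by curve fitting.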
# [3] = Selectivity index, ratio of CC50 for african green monkey Vero cells to IC90 for Mycobacterium tuberculosis H37Rv; format: toxicity, cell-based; details: read-out: Selectivity Index
# Summary of the method: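 Vero cells run in parallel with the TB dose-response assay. Viability is read after 72 h exposure by CellTiter-Glo luminescence, which quantifies cellular ATP. CC50 is fitted from the dose-response curve. IC90 for H37Rv comes from the MABA fluorescence readout, as a 90% reduction relative to controls.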
SMILES,IC50 [1] [µg/mL],IC90 [1] [µg/mL],CC50 at 72 h [2] [µg/mL],selectivity ratio [3]
COc1ccc(O)c(-c2csc(N/N=C(\C)c3ccncc3)n2)c1,> 100,> 100,–,–
C/C(=N\Nc1nc(-c2cccs2)cs1)c1cccnc1,92.2,> 100,–,–
C/C(=N\Nc1nc(-c2cccs2)cs1)c1ccccn1,48.4,55.2,–,–
C/C(=N\Nc1nc(-c2cccs2)cs1)c1ccncc1,> 100,> 100,–,–
COc1ccc(O)c(-c2csc(N/N=C(\C)c3ccccn3)n2)c1,6.22,6.78,> 40,> 5.89
COc1ccc(O)c(-c2csc(N/N=C(\C)c3cccnc3)n2)c1,> 100,> 100,–,–
